Assay results taken from ChEMBL document CHEMBL1137506, “Novel orally active, dibenzazepinone-based gamma-secretase inhibitors” (Bioorg Med Chem Lett, 2007).

Experiments:
Gamma-secretase [1] = assay: Inhibition of human gamma secretase assessed as amyloid-beta40 peptide production […] by ELISA; assay type: cell-based; conditions: hek293
Method in brief: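 Cell-free assay. Membrane fractions from HEK293 cells carrying γ-secretase activity are incubated with a recombinant APP C-terminal fragment as substrate. The Aβ40 peptide produced is quantified by ELISA, and IC50 is derived from it.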

[2] = Maximal achievable bioavailability in rat liver microsomes; assay type: ADME, Microsome; conditions: read-out: Max Achievable Bioavailability
[3] = Maximal achievable bioavailability in human liver microsomes; assay type: ADME, Microsome; conditions: read-out: Max Achievable Bioavailability
Method in brief: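 Maximal achievable bioavailability is estimated from compound incubations with liver microsomes of the stated species.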

Gamma-secretase [4] = assay: Inhibition of human gamma secretase in HEK293 cells by reporter gene assay; assay type: cell-based
Method in brief: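 Cellular reporter assay in HEK293 cells. The γ-secretase substrate is a Notch 1 construct fused to a Gal4/VP16 transcription factor, which drives a firefly luciferase reporter gene. IC50 is taken from inhibition of the luciferase signal.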

[5] = Oral bioavailability in mouse at 7.8 mg/kg, po; assay type: ADME, organism-based; conditions: in vivo
Method in brief: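 Oral bioavailability (F) in mice after a 7.8 mg/kg oral dose.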

[6] = Ratio of drug level in brain to plasma in mouse; assay type: ADME
Mus musculus = assay: Increase of CTF-APP ratio in po dosed transgenic mouse AD model after 2 days; assay type: functional
[7] = Clearance in mouse; assay type: ADME, organism-based; conditions: in vivo
[8] = Solubility of compound; assay type: physicochemical

| SMILES | IC50 (Gamma-secretase [1]) [nM] | Fh [2] [%] | Fh [3] [%] | IC50 (Gamma-secretase [4]) [nM] | also measured |
| --- | --- | --- | --- | --- | --- |
| CC(C(=O)NC1C(=O)N(C)c2ccccc2-c2ccccc21)C(=O)NC(C)(C)c1ccccc1 (centres undefined) | > 20000 | 9 | 14 | > 20000 | – |
| C[C@H](OC(=O)NCC(F)(F)C(F)(F)F)C(=O)N[C@@H]1C(=O)N(C)c2ccccc2-c2ccccc21 | 8.6 | 70 | 72 | 1.7 | bioavailability [5]: 23%; Kp [6]: 0.5; MED (Mus musculus): 3 mg/kg; clearance [7]: 32 mL/min/kg |
| CC(OC(=O)NCC(F)(F)C(F)(F)F)C(=O)N[C@@H]1C(=O)N(C)c2ccccc2-c2ccccc21 (some centres undefined) | – | – | – | 2 | – |
| CC(C(=O)NCC(F)(F)C(F)(F)F)C(=O)N[C@@H]1C(=O)N(C)c2ccccc2-c2ccccc21 (mixture of isomers) | 3 | 38 | 55 | 1.7 | bioavailability [5]: 21%; Kp [6]: 0.5; Solubility [8]: 28 mg/mL; MED (Mus musculus): 3 mg/kg; clearance [7]: 53 mL/min/kg |
| CC(C(=O)NC1CCc2ccccc21)C(=O)NC1C(=O)N(C)c2ccccc2-c2ccccc21 (centres undefined) | 12000 | – | – | 14000 | – |
| CC(C(=O)NCc1cc(F)cc(F)c1)C(=O)NC1C(=O)N(C)c2ccccc2-c2ccccc21 (centres undefined) | 22 | 9 | 10 | 10 | – |
| CC(C(=O)NCc1cc(F)cc(F)c1)C(=O)N[C@H]1C(=O)N(C)c2ccccc2-c2ccccc21 (mixture of isomers) | 620 | – | – | 580 | – |
| CC(C(=O)NCC1CC1)C(=O)NC1C(=O)N(C)c2ccccc2-c2ccccc21 (centres undefined) | 90 | 12 | 18 | 210 | – |
| CC(C(N)=O)C(=O)NC1C(=O)N(C)c2ccccc2-c2ccccc21 (centres undefined) | 5300 | – | – | > 25000 | – |
| CC(C(=O)NC(C)c1ccccc1)C(=O)NC1C(=O)N(C)c2ccccc2-c2ccccc21 (centres undefined) | 5700 | – | – | 6300 | – |
| C[C@H](NC(=O)[C@@H](O)c1cc(F)cc(F)c1)C(=O)N[C@@H]1C(=O)N(C)c2ccccc2-c2ccccc21 | – | – | – | – | MED (Mus musculus): 20 mg/kg |
| CC(C(=O)NCC(F)(F)F)C(=O)NC1C(=O)N(C)c2ccccc2-c2ccccc21 (centres undefined) | 20 | 37 | 55 | 42 | – |
| C[C@H](C(=O)NCc1cc(F)cc(F)c1)C(=O)N[C@@H]1C(=O)N(C)c2ccccc2-c2ccccc21 | 8.7 | – | – | 7.1 | – |

More lines, main results first:

| IC50 (Gamma-secretase [1]) [nM] | Fh [2] [%] | Fh [3] [%] | IC50 (Gamma-secretase [4]) [nM] | SMILES | also measured |
| --- | --- | --- | --- | --- | --- |
| 22000 | – | – | > 25000 | CC(C(=O)NC(CO)c1ccccc1)C(=O)NC1C(=O)N(C)c2ccccc2-c2ccccc21 (centres undefined) | – |
| 2700 | – | – | 1500 | C[C@H](OC(=O)Nc1ccccc1)C(=O)NC1C(=O)N(C)c2ccccc2-c2ccccc21 (some centres undefined) | – |
| 37 | – | – | 24 | CC(C(=O)NCCC(F)(F)F)C(=O)NC1C(=O)N(C)c2ccccc2-c2ccccc21 (centres undefined) | – |
| 2 | – | – | 1.6 | C[C@@H](C(=O)NCc1cc(F)cc(F)c1)C(=O)N[C@@H]1C(=O)N(C)c2ccccc2-c2ccccc21 | – |
| 3000 | – | – | 3300 | CCOCCNC(=O)C(C)C(=O)NC1C(=O)N(C)c2ccccc2-c2ccccc21 (centres undefined) | – |
| 3.1 | – | – | 8.8 | CC(C(=O)NCc1cc(F)cc(F)c1)C(=O)N[C@@H]1C(=O)N(C)c2ccccc2-c2ccccc21 (mixture of isomers) | – |
| 15 | – | – | 75 | CC(C(=O)NCc1ccccc1)C(=O)NC1C(=O)N(C)c2ccccc2-c2ccccc21 (centres undefined) | – |
